Source: ChEMBL document CHEMBL3044709, “Antimicrobial furostanol saponins from the seeds of Capsicum annuum L. var. acuminatum” (2002)
≈ marks a conversion by molar mass, not a printed value.

Experiments:
Assay type in all cases: functional
[1] = test system: Lacticaseibacillus rhamnosus; assay: Antimicrobial activity against Lactobacillus rhamnosus DSM 20021 after 48 hr by agar dilution method; settings: DSM 20021, 48 h
Summary of the method: (§1)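 Agar dilution on standard plate count agar: 0.5 mL of a 2-fold serial dilution of sample mixed into 9.5 mL medium, poured into Petri dishes, organism streaked on the surface. Incubated at 28 °C (36 and 48 h). MIC is the lowest tested concentration with no visible growth.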

Lacticaseibacillus casei = assay: Antimicrobial activity against Lactobacillus casei DSM 20011 after 48 hr by agar dilution method; settings: DSM 20011, 48 h; summary of the method: as §1
[2] = test system: Lactiplantibacillus plantarum; assay: Antimicrobial activity against Lactobacillus plantarum DSM 20174 after 48 hr by agar dilution method; settings: DSM 20174, 48 h; summary of the method: as §1
Staphylococcus aureus = assay: Antimicrobial activity against Staphylococcus aureus subsp. aureus DSM 346 after 48 hr by agar dilution method; settings: DSM 346, 48 h; summary of the method: as §1
Bacillus subtilis = assay: Antimicrobial activity against Bacillus subtilis DSM 345 after 48 hr by agar dilution method; settings: DSM 345, 48 h; summary of the method: as §1
Enterococcus faecalis = assay: Antimicrobial activity against Enterococcus faecalis DSM 2570 after 48 hr by agar dilution method; settings: DSM 2570, 48 h; summary of the method: as §1
Pseudomonas aeruginosa = assay: Antimicrobial activity against Pseudomonas aeruginosa DSM 1117 after 48 hr by agar dilution method; settings: DSM 1117, 48 h; summary of the method: as §1
Bacillus licheniformis = assay: Antimicrobial activity against Bacillus licheniformis DSM 13=ATCC 14580 after 48 hr by agar dilution method; settings: DSM 13 = ATCC 14580, 48 h; summary of the method: as §1
[3] = test system: Staphylococcus epidermidis; assay: Antimicrobial activity against Staphylococcus epidermidis DSM 1798 after 48 hr by agar dilution method; settings: DSM 1798, 48 h; summary of the method: as §1
Bacillus cereus = assay: Antimicrobial activity against Bacillus cereus DSM 345 after 48 hr by agar dilution method; settings: DSM 345, 48 h; summary of the method: as §1
Stutzerimonas stutzeri = assay: Antimicrobial activity against Pseudomonas stutzeri ATCC 962 after 48 hr by agar dilution method; settings: ATCC 962, 48 h; summary of the method: as §1
Escherichia coli [4] = assay: Antimicrobial activity against Escherichia coli DSM 682 after 48 hr by agar dilution method; settings: DSM 682, 48 h; summary of the method: as §1
Micrococcus luteus = assay: Antimicrobial activity against Micrococcus luteus DSM 348 after 48 hr by agar dilution method; settings: DSM 348, 48 h; summary of the method: as §1
Escherichia coli [5] = assay: Antimicrobial activity against Escherichia coli ATCC 35346 after 48 hr by agar dilution method; settings: ATCC 35346, 48 h; summary of the method: as §1
[6] = test system: Limosilactobacillus fermentum; assay: Antimicrobial activity against Lactobacillus fermentum DSM 20052 after 48 hr by agar dilution method; settings: DSM 20052, 48 h; summary of the method: as §1
Trichoderma viride = assay: Antimicrobial activity against Hypocrea rufa ATCC 28020 after 48 hr by agar dilution method; settings: ATCC 28020, 48 h
Summary of the method: (§2)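 Fungi tested by agar dilution in malt agar. Serial 2-fold sample dilutions (0.5 mL) were mixed with 9.5 mL medium and plated, then streaked with the organism. Incubation at 28 °C for 36 and 48 h. MIC is the lowest tested concentration without growth.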

Setophoma terrestris = assay: Antimicrobial activity against Setophoma terrestris ATCC 11321 after 48 hr by agar dilution method; settings: ATCC 11321, 48 h; summary of the method: as §2
Penicillium expansum = assay: Antimicrobial activity against Penicillium expansum ATCC 7861 after 48 hr by agar dilution method; settings: ATCC 7861, 48 h; summary of the method: as §2
Rhizopus arrhizus = assay: Antimicrobial activity against Rhizopus oryzae ATCC 56536 after 48 hr by agar dilution method; settings: ATCC 56536, 48 h; summary of the method: as §2

Row | SMILES | MIC [1] | MIC (Lacticaseibacillus casei) | MIC [2] | MIC (Staphylococcus aureus) | MIC (Bacillus subtilis) | MIC (Enterococcus faecalis) | MIC (Pseudomonas aeruginosa) | MIC (Bacillus licheniformis) | MIC [3] | MIC (Bacillus cereus) | MIC (Stutzerimonas stutzeri) | MIC (Escherichia coli [4]) | MIC (Micrococcus luteus) | MIC (Escherichia coli [5]) | MIC [6] | MIC (Trichoderma viride) | MIC (Setophoma terrestris) | MIC (Penicillium expansum) | MIC (Rhizopus arrhizus)
1 | COC1(CC[C@@H](C)CO[C@@H]2O[C@H](CO)[C@@H](O)[C@H](O)[C@H]2O)O[C@H]2C[C@H]3[C@@H]4CC[C@H]5C[C@@H](O[C@@H]6O[C@H](CO)[C@H](O[C@@H]7O[C@H](CO)[C@@H](O)[C@H](O[C@@H]8OC[C@@H](O)[C@H](O)[C@H]8O)[C@H]7O[C@@H]7O[C@H](CO)[C@@H](O)[C@H](O[C@@H]8O[C@H](CO)[C@@H](O)[C@H](O)[C@H]8O)[C@H]7O)[C@H](O)[C@H]6O)CC[C@]5(C)[C@H]4CC[C@]3(C)[C@H]2[C@@H]1C (stereo not given in full) [22-O-METHYL-CAPSICOSIDE D] | 1000 µg/mL (≈ 719 µM) | 1000 µg/mL (≈ 719 µM) | 1000 µg/mL (≈ 719 µM) | > 1000 µg/mL | > 1000 µg/mL | > 1000 µg/mL | > 1000 µg/mL | > 1000 µg/mL | > 1000 µg/mL | 1000 µg/mL (≈ 719 µM) | > 1000 µg/mL | 1000 µg/mL (≈ 719 µM) | > 1000 µg/mL | 1000 µg/mL (≈ 719 µM) | 1000 µg/mL (≈ 719 µM) | – | – | – | –
2 | C=C[C@](C)(CC/C=C(\C)CC/C=C(\C)CC/C=C(/C)CO[C@@H]1O[C@@H](C)[C@H](O)[C@@H](O[C@@H]2O[C@H](CO[C@@H]3O[C@@H](C)[C@H](O)[C@@H](O)[C@H]3O)[C@@H](O)[C@H](O)[C@H]2O)[C@H]1O)O[C@@H]1O[C@H](CO)[C@@H](O)[C@H](O)[C@H]1O[C@@H]1O[C@H](CO)[C@@H](O)[C@H](O)[C@H]1O [CAPSIANOSIDE II] | 1000 µg/mL (≈ 921 µM) | 1000 µg/mL (≈ 921 µM) | 1000 µg/mL (≈ 921 µM) | > 1000 µg/mL | > 1000 µg/mL | > 1000 µg/mL | > 1000 µg/mL | > 1000 µg/mL | > 1000 µg/mL | 1000 µg/mL (≈ 921 µM) | > 1000 µg/mL | 1000 µg/mL (≈ 921 µM) | > 1000 µg/mL | 1000 µg/mL (≈ 921 µM) | 1000 µg/mL (≈ 921 µM) | 1000 µg/mL (≈ 921 µM) | 1000 µg/mL (≈ 921 µM) | 1000 µg/mL (≈ 921 µM) | 1000 µg/mL (≈ 921 µM)
3 | C[C@H](CCC1(O)O[C@H]2C[C@H]3[C@@H]4CC[C@H]5C[C@@H](O[C@@H]6O[C@H](CO)[C@H](O[C@@H]7O[C@H](CO)[C@@H](O)[C@H](O[C@@H]8O[C@H](CO)[C@@H](O)[C@H](O)[C@H]8O)[C@H]7O[C@@H]7O[C@H](CO)[C@@H](O)[C@H](O[C@@H]8O[C@H](CO)[C@@H](O)[C@H](O)[C@H]8O)[C@H]7O)[C@H](O)[C@H]6O)[C@H](O)C[C@]5(C)[C@H]4CC[C@]3(C)[C@H]2[C@@H]1C)CO[C@@H]1O[C@H](CO)[C@@H](O)[C@H](O)[C@H]1O (stereo not given in full) [CAPSICOSIDE A] | 1000 µg/mL (≈ 702 µM) | 1000 µg/mL (≈ 702 µM) | 1000 µg/mL (≈ 702 µM) | > 1000 µg/mL | > 1000 µg/mL | > 1000 µg/mL | > 1000 µg/mL | > 1000 µg/mL | > 1000 µg/mL | 1000 µg/mL (≈ 702 µM) | > 1000 µg/mL | 1000 µg/mL (≈ 702 µM) | > 1000 µg/mL | 1000 µg/mL (≈ 702 µM) | 1000 µg/mL (≈ 702 µM) | > 1000 µg/mL | 1000 µg/mL (≈ 702 µM) | 1000 µg/mL (≈ 702 µM) | 1000 µg/mL (≈ 702 µM)
4 | C[C@H](CCC1(O)O[C@H]2C[C@H]3[C@@H]4CC[C@H]5C[C@@H](O[C@@H]6O[C@H](CO)[C@H](O[C@@H]7O[C@H](CO)[C@@H](O)[C@H](O[C@@H]8OC[C@@H](O)[C@H](O)[C@H]8O)[C@H]7O[C@@H]7O[C@H](CO)[C@@H](O)[C@H](O[C@@H]8O[C@H](CO)[C@@H](O)[C@H](O)[C@H]8O)[C@H]7O)[C@H](O)[C@H]6O)CC[C@]5(C)[C@H]4CC[C@]3(C)[C@H]2[C@@H]1C)CO[C@@H]1O[C@H](CO)[C@@H](O)[C@H](O)[C@H]1O (stereo not given in full) [CAPSICOSIDE D] | 1000 µg/mL (≈ 726 µM) | 1000 µg/mL (≈ 726 µM) | 1000 µg/mL (≈ 726 µM) | > 1000 µg/mL | > 1000 µg/mL | > 1000 µg/mL | > 1000 µg/mL | > 1000 µg/mL | > 1000 µg/mL | 1000 µg/mL (≈ 726 µM) | > 1000 µg/mL | 1000 µg/mL (≈ 726 µM) | > 1000 µg/mL | 1000 µg/mL (≈ 726 µM) | 1000 µg/mL (≈ 726 µM) | > 1000 µg/mL | 1000 µg/mL (≈ 726 µM) | > 1000 µg/mL | 1000 µg/mL (≈ 726 µM)
5 | C[C@H](CCC1(O)O[C@H]2C[C@H]3[C@@H]4CC[C@H]5C[C@@H](O[C@@H]6O[C@H](CO)[C@H](O[C@@H]7O[C@H](CO)[C@@H](O)[C@H](O[C@@H]8O[C@H](CO)[C@@H](O)[C@H](O)[C@H]8O)[C@H]7O[C@@H]7O[C@H](CO)[C@@H](O)[C@H](O[C@@H]8O[C@H](CO)[C@@H](O)[C@H](O)[C@H]8O)[C@H]7O)[C@H](O)[C@H]6O)CC[C@]5(C)[C@H]4CC[C@]3(C)[C@H]2[C@@H]1C)CO[C@@H]1O[C@H](CO)[C@@H](O)[C@H](O)[C@H]1O (stereo not given in full) [CAPSICOSIDE G] | 1000 µg/mL (≈ 710 µM) | 1000 µg/mL (≈ 710 µM) | 1000 µg/mL (≈ 710 µM) | > 1000 µg/mL | > 1000 µg/mL | > 1000 µg/mL | > 1000 µg/mL | > 1000 µg/mL | > 1000 µg/mL | 1000 µg/mL (≈ 710 µM) | > 1000 µg/mL | 1000 µg/mL (≈ 710 µM) | > 1000 µg/mL | 1000 µg/mL (≈ 710 µM) | 1000 µg/mL (≈ 710 µM) | 1000 µg/mL (≈ 710 µM) | 1000 µg/mL (≈ 710 µM) | 1000 µg/mL (≈ 710 µM) | 1000 µg/mL (≈ 710 µM)
6 | CC1=C(CC[C@@H](C)CO[C@@H]2O[C@H](CO)[C@@H](O)[C@H](O)[C@H]2O)O[C@H]2C[C@H]3[C@@H]4CC[C@H]5C[C@@H](O[C@@H]6O[C@H](CO)[C@H](O[C@@H]7O[C@H](CO)[C@@H](O)[C@H](O[C@@H]8O[C@H](CO)[C@@H](O)[C@H](O)[C@H]8O)[C@H]7O[C@@H]7O[C@H](CO)[C@@H](O)[C@H](O[C@@H]8O[C@H](CO)[C@@H](O)[C@H](O)[C@H]8O)[C@H]7O)[C@H](O)[C@H]6O)[C@H](O)C[C@]5(C)[C@H]4CC[C@]3(C)[C@@H]12 [Capsicoside F] | 1000 µg/mL (≈ 711 µM) | 1000 µg/mL (≈ 711 µM) | 1000 µg/mL (≈ 711 µM) | > 1000 µg/mL | > 1000 µg/mL | > 1000 µg/mL | > 1000 µg/mL | > 1000 µg/mL | > 1000 µg/mL | 1000 µg/mL (≈ 711 µM) | > 1000 µg/mL | 1000 µg/mL (≈ 711 µM) | > 1000 µg/mL | 1000 µg/mL (≈ 711 µM) | 1000 µg/mL (≈ 711 µM) | – | – | – | –
7 | C[C@H](CCC1(O)O[C@H]2C[C@H]3[C@@H]4CC[C@H]5C[C@@H](O[C@@H]6O[C@H](CO)[C@H](O[C@@H]7O[C@H](CO)[C@@H](O)[C@H](O[C@@H]8OC[C@@H](O)[C@H](O)[C@H]8O)[C@H]7O[C@@H]7O[C@H](CO)[C@@H](O)[C@H](O)[C@H]7O)[C@H](O)[C@H]6O)CC[C@]5(C)[C@H]4CC[C@]3(C)[C@H]2[C@@H]1C)CO[C@@H]1O[C@H](CO)[C@@H](O)[C@H](O)[C@H]1O (stereo not given in full) [TIMOSAPONIN I2] | 1000 µg/mL (≈ 823 µM) | 1000 µg/mL (≈ 823 µM) | 1000 µg/mL (≈ 823 µM) | > 1000 µg/mL | > 1000 µg/mL | > 1000 µg/mL | > 1000 µg/mL | > 1000 µg/mL | > 1000 µg/mL | 1000 µg/mL (≈ 823 µM) | > 1000 µg/mL | 1000 µg/mL (≈ 823 µM) | > 1000 µg/mL | 1000 µg/mL (≈ 823 µM) | 1000 µg/mL (≈ 823 µM) | > 1000 µg/mL | 1000 µg/mL (≈ 823 µM) | > 1000 µg/mL | 1000 µg/mL (≈ 823 µM)
